In ChEMBL document CHEMBL4138271, “Crystal Structures and Human Leukemia Cell Apoptosis Inducible Activities of Parthenolide Analogues Isolated from Piptocoma rufescens” (J Nat Prod, 2018):
pIC50: −log10 of the molar value. Active and inactive are the calls of the source. The rule behind the calls is not given here.

Assays:
MOLM-13 [1] = test: Cytotoxicity against human MOLM13 cells after 72 hrs by MTS assay; type: functional, cell-based; settings: MOLM-13, 72 h
EOL1 [2] = test: Cytotoxicity against human EOL-1 cells after 72 hrs by MTS assay; type: functional, cell-based; settings: EOL1, 72 h
MOLM-13 [3] = test: Synergistic antileukemic activity against human MOLM13 cells assessed as concentration required for <= 75% cell survival after 72 hrs in presence of midostaurin by CellTiter 96 AQueous One solution cell proliferation assay; type: functional
EOL1 [4] = test: Synergistic antileukemic activity against human EOL-1 cells assessed as concentration required for <= 75% cell survival after 72 hrs in presence of midostaurin by CellTiter 96 AQueous One solution cell proliferation assay; type: functional
MOLM-13 [5] = test: Induction of apoptosis in human MOLM13 cells assessed as live cells at 0.81 uM after 24 hrs by Annexin-V FITC/7-AAD staining based flow cytometric method (reference value: 86.8%); type: functional
MOLM-13 [6] = test: Induction of apoptosis in human MOLM13 cells assessed as early apoptotic cells at 0.81 uM after 24 hrs by Annexin-V FITC/7-AAD staining based flow cytometric method (reference value: 11.8%); type: functional
MOLM-13 [7] = test: Induction of apoptosis in human MOLM13 cells assessed as late apoptotic cells at 0.81 uM after 24 hrs by Annexin-V FITC/7-AAD staining based flow cytometric method (reference value: 1.43%); type: functional
MOLM-13 [8] = test: Induction of apoptosis in human MOLM13 cells assessed as necrotic cells at 0.81 uM after 24 hrs by Annexin-V FITC/7-AAD staining based flow cytometric method (reference value: 0%); type: functional
MOLM-13 [9] = test: Induction of apoptosis in human MOLM13 cells assessed as live cells at 1.6 uM after 24 hrs by Annexin-V FITC/7-AAD staining based flow cytometric method (reference value: 86.8%); type: functional
MOLM-13 [10] = test: Induction of apoptosis in human MOLM13 cells assessed as early apoptotic cells at 1.6 uM after 24 hrs by Annexin-V FITC/7-AAD staining based flow cytometric method (reference value: 11.8%); type: functional
MOLM-13 [11] = test: Induction of apoptosis in human MOLM13 cells assessed as late apoptotic cells at 1.6 uM after 24 hrs by Annexin-V FITC/7-AAD staining based flow cytometric method (reference value: 1.43%); type: functional
MOLM-13 [12] = test: Induction of apoptosis in human MOLM13 cells assessed as necrotic cells at 1.6 uM after 24 hrs by Annexin-V FITC/7-AAD staining based flow cytometric method (reference value: 0%); type: functional
MOLM-13 [13] = test: Induction of apoptosis in human MOLM13 cells assessed as live cells at 4 uM after 24 hrs by Annexin-V FITC/7-AAD staining based flow cytometric method (reference value: 86.8%); type: functional
MOLM-13 [14] = test: Induction of apoptosis in human MOLM13 cells assessed as early apoptotic cells at 4 uM after 24 hrs by Annexin-V FITC/7-AAD staining based flow cytometric method (reference value: 11.8%); type: functional
MOLM-13 [15] = test: Induction of apoptosis in human MOLM13 cells assessed as late apoptotic cells at 4 uM after 24 hrs by Annexin-V FITC/7-AAD staining based flow cytometric method (reference value: 1.43%); type: functional
MOLM-13 [16] = test: Induction of apoptosis in human MOLM13 cells assessed as necrotic cells at 4 uM after 24 hrs by Annexin-V FITC/7-AAD staining based flow cytometric method (reference value: 0%); type: functional
EOL1 [17] = test: Induction of apoptosis in human EOL-1 cells assessed as live cells at 0.81 uM after 24 hrs by Annexin-V FITC/7-AAD staining based flow cytometric method (reference value: 97.5%); type: functional
EOL1 [18] = test: Induction of apoptosis in human EOL-1 cells assessed as early apoptotic cells at 0.81 uM after 24 hrs by Annexin-V FITC/7-AAD staining based flow cytometric method (reference value: 1.94%); type: functional
EOL1 [19] = test: Induction of apoptosis in human EOL-1 cells assessed as late apoptotic cells at 0.81 uM after 24 hrs by Annexin-V FITC/7-AAD staining based flow cytometric method (reference value: 0.535%); type: functional
EOL1 [20] = test: Induction of apoptosis in human EOL-1 cells assessed as necrotic cells at 0.81 uM after 24 hrs by Annexin-V FITC/7-AAD staining based flow cytometric method (reference value: 0.032%); type: functional
EOL1 [21] = test: Induction of apoptosis in human EOL-1 cells assessed as live cells at 1.6 uM after 24 hrs by Annexin-V FITC/7-AAD staining based flow cytometric method (reference value: 97.5%); type: functional
EOL1 [22] = test: Induction of apoptosis in human EOL-1 cells assessed as early apoptotic cells at 1.6 uM after 24 hrs by Annexin-V FITC/7-AAD staining based flow cytometric method (reference value: 1.94%); type: functional
EOL1 [23] = test: Induction of apoptosis in human EOL-1 cells assessed as late apoptotic cells at 1.6 uM after 24 hrs by Annexin-V FITC/7-AAD staining based flow cytometric method (reference value: 0.535%); type: functional
EOL1 [24] = test: Induction of apoptosis in human EOL-1 cells assessed as necrotic cells at 1.6 uM after 24 hrs by Annexin-V FITC/7-AAD staining based flow cytometric method (reference value: 0.032%); type: functional
EOL1 [25] = test: Induction of apoptosis in human EOL-1 cells assessed as live cells at 4 uM after 24 hrs by Annexin-V FITC/7-AAD staining based flow cytometric method (reference value: 97.5%); type: functional
EOL1 [26] = test: Induction of apoptosis in human EOL-1 cells assessed as early apoptotic cells at 4 uM after 24 hrs by Annexin-V FITC/7-AAD staining based flow cytometric method (reference value: 1.94%); type: functional
EOL1 [27] = test: Induction of apoptosis in human EOL-1 cells assessed as late apoptotic cells at 4 uM after 24 hrs by Annexin-V FITC/7-AAD staining based flow cytometric method (reference value: 0.535%); type: functional
EOL1 [28] = test: Induction of apoptosis in human EOL-1 cells assessed as necrotic cells at 4 uM after 24 hrs by Annexin-V FITC/7-AAD staining based flow cytometric method (reference value: 0.032%); type: functional
MOLM-13 [29] = test: Induction of apoptosis in human MOLM13 cells assessed as caspase-3 activation at 10 uM after 72 hrs by immunoblotting analysis; type: functional, cell-based
How it was run: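 MOLM-13 cells treated 72 h with test compounds at 10 μM or PKC412 at 10 nM. Cells washed in ice-cold PBS, lysed at 10^8 cells/mL in NP-40 hypertonic buffer (pH 7.5) with protease/phosphatase inhibitors, then run on SDS-PAGE and PVDF. Blots probed 12 h with rabbit monoclonal cleaved caspase-3 (Asp175), β-actin as loading control. Representative of three independent experiments.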

EOL1 [30] = test: Induction of apoptosis in human EOL-1 cells assessed as caspase-3 activation at 10 uM after 72 hrs by immunoblotting analysis; type: functional, cell-based
How it was run: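 EOL-1 cells (RPMI 1640, 10% FBS, 37 °C, 5% CO2) exposed 72 h; compounds at 10 μM, PKC412 at 10 nM. Harvested, PBS-washed, lysed in hypertonic NP-40 buffer with protease/phosphatase inhibitors; SDS-PAGE, PVDF transfer, rabbit monoclonal cleaved caspase-3 (Asp175) antibody 12 h, secondary 1 h, chemiluminescent detection; β-actin loading control. Representative blots of three independent experiments.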

C=C1C(=O)O[C@@H]2C3O[C@]3(C)CC/C=C(\C)CC[C@@H]12 (stereo not given in full)
pIC50 (MOLM-13 [1]): 5.00
pIC50 (EOL1 [2]): 5.12
Activity (MOLM-13 [3]): 3.2 µM
Activity (EOL1 [4]): 3.2 µM
Activity (MOLM-13 [5]): 90.6%
Activity (MOLM-13 [6]): 8.23%
Activity (MOLM-13 [7]): 1.14%
Activity (MOLM-13 [8]): 0.033%
Activity (MOLM-13 [9]): 94.3%
Activity (MOLM-13 [10]): 4.46%
Activity (MOLM-13 [11]): 1.23%
Activity (MOLM-13 [12]): 0.044%
Activity (MOLM-13 [13]): 92.4%
Activity (MOLM-13 [14]): 6.43%
Activity (MOLM-13 [15]): 1.02%
Activity (MOLM-13 [16]): 0.181%
Activity (EOL1 [17]): 98.1%
Activity (EOL1 [18]): 1.56%
Activity (EOL1 [19]): 0.329%
Activity (EOL1 [20]): 0.011%
Activity (EOL1 [21]): 97.2%
Activity (EOL1 [22]): 2.43%
Activity (EOL1 [23]): 0.361%
Activity (EOL1 [24]): 0.043%
Activity (EOL1 [25]): 97%
Activity (EOL1 [26]): 2.13%
Activity (EOL1 [27]): 0.697%
Activity (EOL1 [28]): 0.118%
Activity (MOLM-13 [29]): Active
Activity (EOL1 [30]): Active
